Tests used:
Assay type in all cases: functional
[1] = tested on: NCI-H522; assay: Growth inhibition of human NCI-H522 cells at 10 uM relative to control; settings: values are per cent of control
How it was run: (§1)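 Single-dose preliminary screen in the NCI human cancer cell line panel, run by the NIH. Percent inhibition of cell line growth was calculated by comparison with untreated samples.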

[2] = tested on: T47D; assay: Growth inhibition of human T47D cells at 10 uM relative to control; settings: values are per cent of control
How it was run: (§2)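 Single-dose NCI human tumour cell line screen, run by the NIH. Percent inhibition of cell line growth was calculated by comparison with untreated samples.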

[3] = cells; settings: Homo sapiens, Cancer cell lines
[4] = tested on: EKVX; assay: Growth inhibition of human EKVX cells at 10 uM relative to control; settings: values are per cent of control; how it was run: as §1
[5] = tested on: OVCAR-3; assay: Growth inhibition of human OVCAR-3 cells at 10 uM relative to control; settings: values are per cent of control; how it was run: as §1
[6] = tested on: HL-60(TB); assay: Growth inhibition of human HL-60(TB) cells at 10 uM relative to control; settings: read-out: INH
How it was run: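 Single-dose cell line screen run by the NCI (NIH) in its human cancer cell line panel, which includes the leukemia line HL-60(TB). Percent growth inhibition was calculated by comparison with untreated samples.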

[7] = tested on: UACC-257; assay: Growth inhibition of human UACC257 cells at 10 uM relative to control; settings: values are per cent of control; how it was run: as §2
[8] = tested on: K562; assay: Growth inhibition of human K562 cells at 10 uM relative to control; settings: values are per cent of control; how it was run: as §1
[9] = tested on: SK-MEL-5; assay: Growth inhibition of human SK-MEL-5 cells at 10 uM relative to control; settings: values are per cent of control; how it was run: as §1
[10] = cells; settings: Homo sapiens, Cancer cell lines; remark: listed apart in the source
[11] = tested on: MOLT-4; assay: Growth inhibition of human MOLT4 cells at 10 uM relative to control; settings: values are per cent of control; how it was run: as §1
[12] = tested on: HT-29; assay: Growth inhibition of human HT-29 cells at 10 uM relative to control; settings: values are per cent of control; how it was run: as §1
[13] = tested on: NCI-H460; assay: Growth inhibition of human NCI-H460 cells at 10 uM relative to control; settings: values are per cent of control; how it was run: as §1
[14] = tested on: CCRF-CEM; assay: Growth inhibition of human CCRF-CEM cells at 10 uM relative to control; settings: values are per cent of control; how it was run: as §1
[15] = Growth inhibition of human RPMI8266 cells at 10 uM relative to control; settings: values are per cent of control; how it was run: as §1
[16] = cells; settings: Homo sapiens, Cancer cell lines; remark: listed apart in the source
[17] = tested on: 786-0; assay: Growth inhibition of human 786-0 cells at 10 uM relative to control; settings: values are per cent of control; how it was run: as §1
[18] = tested on: OVCAR-8; assay: Growth inhibition of human OVCAR8 cells at 10 uM relative to control; settings: values are per cent of control; how it was run: as §1
[19] = tested on: BT-549; assay: Growth inhibition of human BT549 cells at 10 uM relative to control; settings: values are per cent of control; how it was run: as §1
[20] = Growth inhibition of human Hs 578T cells at 10 uM relative to control; settings: values are per cent of control; how it was run: as §1
[21] = tested on: CAKI-1; assay: Growth inhibition of human Caki1 cells at 10 uM relative to control; settings: values are per cent of control; how it was run: as §1
[22] = tested on: TK-10; assay: Growth inhibition of human TK10 cells at 10 uM relative to control; settings: values are per cent of control; how it was run: as §2
[23] = tested on: NCI/ADR-RES; assay: Growth inhibition of human NCI/ADR-RES cells at 10 uM relative to control; settings: values are per cent of control; how it was run: as §1
[24] = tested on: NCI-H322M; assay: Growth inhibition of human NCI-H322M cells at 10 uM relative to control; settings: values are per cent of control; how it was run: as §1
[25] = tested on: SK-MEL-2; assay: Growth inhibition of human SK-MEL-2 cells at 10 uM relative to control; settings: values are per cent of control; how it was run: as §1
[26] = tested on: LOX IMVI; assay: Growth inhibition of human LOXIMVI cells at 10 uM relative to control; settings: values are per cent of control; how it was run: as §1
[27] = tested on: IGROV-1; assay: Growth inhibition of human IGROV1 cells at 10 uM relative to control; settings: values are per cent of control; how it was run: as §1
[28] = tested on: Malme-3M; assay: Growth inhibition of human MALME-3M cells at 10 uM relative to control; settings: values are per cent of control; how it was run: as §1
[29] = tested on: Leukemia cell; assay: cells; settings: Homo sapiens
[30] = tested on: OVCAR-4; assay: Growth inhibition of human OVCAR4 cells at 10 uM relative to control; settings: values are per cent of control; how it was run: as §1
[31] = tested on: SF-295; assay: Growth inhibition of human SF295 cells at 10 uM relative to control; settings: values are per cent of control; how it was run: as §1
[32] = tested on: UO-31; assay: Growth inhibition of human UO31 cells at 10 uM relative to control; settings: values are per cent of control; how it was run: as §2
[33] = tested on: OVCAR-5; assay: Growth inhibition of human OVCAR5 cells at 10 uM relative to control; settings: values are per cent of control; how it was run: as §1
[34] = tested on: NCI-H226; assay: Growth inhibition of human NCI-H226 cells at 10 uM relative to control; settings: values are per cent of control; how it was run: as §1
[35] = tested on: U-251; assay: Growth inhibition of human U251 cells at 10 uM relative to control; settings: values are per cent of control; how it was run: as §2
[36] = tested on: HCT-116; assay: Growth inhibition of human HCT116 cells at 10 uM relative to control; settings: values are per cent of control; how it was run: as §1
[37] = tested on: SN12C; assay: Growth inhibition of human SN12C cells at 10 uM relative to control; settings: values are per cent of control; how it was run: as §1
[38] = tested on: COLO 205; assay: Growth inhibition of human COLO205 cells at 10 uM relative to control; settings: values are per cent of control; how it was run: as §1
[39] = cells; settings: Homo sapiens, Cancer cell lines; remark: listed apart in the source
[40] = tested on: PC-3; assay: Growth inhibition of human PC3 cells at 10 uM relative to control; settings: values are per cent of control; how it was run: as §1
[41] = tested on: HCC 2998; assay: Growth inhibition of human HCC2998 cells at 10 uM relative to control; settings: values are per cent of control; how it was run: as §1
[42] = tested on: MCF7; assay: Growth inhibition of human MCF7 cells at 10 uM relative to control; settings: values are per cent of control; how it was run: as §1
[43] = tested on: MDA-MB-468; assay: Growth inhibition of human MDA-MB-468 cells at 10 uM relative to control; settings: values are per cent of control; how it was run: as §1
[44] = tested on: SK-OV-3; assay: Growth inhibition of human SKOV3 cells at 10 uM relative to control; settings: values are per cent of control; how it was run: as §1
[45] = tested on: NCI-H23; assay: Growth inhibition of human NCI-H23 cells at 10 uM relative to control; settings: values are per cent of control; how it was run: as §1
[46] = tested on: SNB-75; assay: Growth inhibition of human SNB75 cells at 10 uM relative to control; settings: values are per cent of control; how it was run: as §2
[47] = tested on: SNB-19; assay: Growth inhibition of human SNB19 cells at 10 uM relative to control; settings: values are per cent of control; how it was run: as §1
[48] = tested on: A549; assay: Growth inhibition of human A549 cells at 10 uM relative to control; settings: values are per cent of control; how it was run: as §1
[49] = tested on: MDA-MB-435; assay: Growth inhibition of human MDA-MB-435 cells at 10 uM relative to control; settings: values are per cent of control; how it was run: as §1
[50] = tested on: HCT-15; assay: Growth inhibition of human HCT15 cells at 10 uM relative to control; settings: values are per cent of control; how it was run: as §1
[51] = tested on: Melanoma cell; assay: cells; settings: Homo sapiens
[52] = tested on: MDA-MB-231; assay: Growth inhibition of human MDA-MB-231 cells at 10 uM relative to control; settings: values are per cent of control; how it was run: as §1
[53] = cells; settings: Homo sapiens, Cancer cell lines; remark: listed apart in the source
[54] = tested on: UACC-62; assay: Growth inhibition of human UACC62 cells at 10 uM relative to control; settings: values are per cent of control; how it was run: as §2
[55] = tested on: SF-268; assay: Growth inhibition of human SF268 cells at 10 uM relative to control; settings: values are per cent of control; how it was run: as §1
[56] = tested on: M14; assay: Growth inhibition of human M14 cells at 10 uM relative to control; settings: values are per cent of control; how it was run: as §1
[57] = tested on: ACHN; assay: Growth inhibition of human ACHN cells at 10 uM relative to control; settings: values are per cent of control; how it was run: as §1
[58] = tested on: DU-145; assay: Growth inhibition of human DU145 cells at 10 uM relative to control; settings: values are per cent of control; how it was run: as §1
[59] = tested on: SK-MEL-28; assay: Growth inhibition of human SK-MEL-28 cells at 10 uM relative to control; settings: values are per cent of control; how it was run: as §1
[60] = tested on: HOP-62; assay: Growth inhibition of human HOP62 cells at 10 uM relative to control; settings: values are per cent of control; how it was run: as §1
[61] = tested on: KM12; assay: Growth inhibition of human KM12 cells at 10 uM relative to control; settings: values are per cent of control; how it was run: as §1
[62] = tested on: SF-539; assay: Growth inhibition of human SF539 cells at 10 uM relative to control; settings: values are per cent of control; how it was run: as §1

O=C(/C=C/c1cn(CC(=O)c2ccccc2)nn1)NO
growth, % of control at 10 µM [1]: 31.1%
growth, % of control at 10 µM [2]: 64.7%
inhibition at 10 µM [3]: 67%
growth, % of control at 10 µM [4]: 54.6%
growth, % of control at 10 µM [5]: 57.7%
growth, % of control at 10 µM [6]: 258%
growth, % of control at 10 µM [7]: 43.9%
growth, % of control at 10 µM [8]: 72.3%
growth, % of control at 10 µM [9]: 92.9%
growth percent at 10 µM [10]: 65%
growth, % of control at 10 µM [11]: 83%
growth, % of control at 10 µM [12]: 60%
growth, % of control at 10 µM [13]: 62.5%
growth, % of control at 10 µM [14]: 48.6%
growth, % of control at 10 µM [15]: 55.6%
inhibition at 10 µM [16]: 53%
growth, % of control at 10 µM [17]: 39.9%
growth, % of control at 10 µM [18]: 45.1%
growth, % of control at 10 µM [19]: 72.1%
growth, % of control at 10 µM [20]: 211%
growth, % of control at 10 µM [21]: 63.9%
growth, % of control at 10 µM [22]: 46.7%
growth, % of control at 10 µM [23]: 14.8%
growth, % of control at 10 µM [24]: 41.3%
growth, % of control at 10 µM [25]: 61.7%
growth, % of control at 10 µM [26]: 88.3%
growth, % of control at 10 µM [27]: 64.2%
growth, % of control at 10 µM [28]: 6.42%
inhibition at 10 µM [29]: 104%
growth, % of control at 10 µM [30]: 77.8%
growth, % of control at 10 µM [31]: 15.3%
growth, % of control at 10 µM [32]: 45.3%
growth, % of control at 10 µM [33]: 65%
growth, % of control at 10 µM [34]: 89.4%
growth, % of control at 10 µM [35]: 76%
growth, % of control at 10 µM [36]: 30.7%
growth, % of control at 10 µM [37]: 86.2%
growth, % of control at 10 µM [38]: 105%
growth percent at 10 µM [39]: 78%
growth, % of control at 10 µM [40]: 57.8%
growth, % of control at 10 µM [41]: 71.1%
growth, % of control at 10 µM [42]: 77.8%
growth, % of control at 10 µM [43]: 64.6%
growth, % of control at 10 µM [44]: 81.9%
growth, % of control at 10 µM [45]: 69.2%
growth, % of control at 10 µM [46]: 53.9%
growth, % of control at 10 µM [47]: 101%
growth, % of control at 10 µM [48]: 54.1%
growth, % of control at 10 µM [49]: 23.3%
growth, % of control at 10 µM [50]: 117%
inhibition at 10 µM [51]: 60%
growth, % of control at 10 µM [52]: 96.9%
inhibition at 10 µM [53]: 65%
growth, % of control at 10 µM [54]: 61.2%
growth, % of control at 10 µM [55]: 71.9%
growth, % of control at 10 µM [56]: 49.5%
growth, % of control at 10 µM [57]: 82.5%
growth, % of control at 10 µM [58]: 75.2%
growth, % of control at 10 µM [59]: 82.2%
growth, % of control at 10 µM [60]: 30.1%
growth, % of control at 10 µM [61]: 78%
growth, % of control at 10 µM [62]: 86.4%

Reference: ChEMBL document CHEMBL1140227, “Histone deacetylase inhibitors through click chemistry” (J Med Chem, 2008)
